ChEMBL document CHEMBL2163277, “The selectivity of austocystin D arises from cell-line-specific drug activation by cytochrome P450 enzymes” (J Nat Prod, 2011)
Activity calls are given as the source filed them. No cut-off for these calls is given here.

Experiments:
MCF7 [1] = test: Growth inhibition of human MCF7 cells after 72 hrs by celltiter-blue viability assay; assay type: functional
Outline: (§1)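 Cells (HUVEC from Lonza, others from ATCC) seeded at 2500–10 000 cells/well 24 h before dosing. 3-fold serial dilutions in DMSO, 0.1% DMSO final. Cell-Titer Blue read at 0 h and 72 h.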

[2] = Growth inhibition of human MCF10A cells after 72 hrs by celltiter-blue viability assay; assay type: cell-based, MCF-10A; outline: as §1
MCF-10A = test: Growth inhibition of human MCF10A cells after 72 hrs by celltiter-blue viability assay relative to control; assay type: cell-based
Outline: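 MCF10A seeded at 2500–10 000 cells/well 24 h before dosing. 3-fold serial dilutions, 0.1% DMSO final. Cell-Titer Blue read at 0 and 72 h. Growth normalized to DMSO controls at 0 h (0%) and 72 h (100%). Dose-response fitted by nonlinear regression.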

HCT-15 [3] = test: Cytotoxicity against MDR1 expressing human HCT15 cells; assay type: functional, cell-based; outline: as §1
HCT-15 [4] = test: Induction of DNA damage in human HCT15 cells assessed as H2AX phosphorylation after 4 hrs by Western blot analysis; assay type: functional, cell-based
Outline: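 HCT-15 cells at 10 000/well, dosed 4 h at 37 °C, 0.1% DMSO final. In-cell Western with anti-phospho-H2AX (Ser139) and DRAQ5. 800/700 nm ratio normalized to 0.1% DMSO (0%) and 10 μM etoposide (100%). Curve fit by nonlinear regression.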

[5] = Growth inhibition of human U87 cells after 72 hrs by celltiter-blue viability assay; assay type: functional, U-87MG ATCC; conditions: U-87 MG; outline: as §1
SR = test: Growth inhibition of human SR cells after 72 hrs by celltiter-blue viability assay; assay type: functional; outline: as §1
HeLa [6] = test: Growth inhibition of human HeLa cells after 72 hrs by celltiter-blue viability assay; assay type: functional; outline: as §1
A549 = test: Growth inhibition of human A549 cells after 72 hrs by celltiter-blue viability assay; assay type: functional; conditions: A549, 72 h; outline: as §1
[7] = Growth inhibition of HUVEC after 72 hrs by celltiter-blue viability assay; assay type: cell-based; conditions: human; outline: as §1
[8] = molecular target: ATP-dependent translocase ABCB1 (Homo sapiens, UniProt P08183); test: Inhibition of MDR1 in human HCT15 cells assessed as calcein-AM efflux at 10 uM by fluorescence assay; assay type: cell-based; conditions: hct-15, 10 µM
MDA-MB-231 = test: Growth inhibition of human MDA-MB-231 cells after 72 hrs by celltiter-blue viability assay; assay type: functional; conditions: MDA-MB-231, 72 h; outline: as §1
PC-3 = test: Growth inhibition of human PC3 cells after 72 hrs by celltiter-blue viability assay; assay type: functional; conditions: PC-3, 72 h; outline: as §1
SW-620 [9] = test: Growth inhibition of human SW620 cells after 72 hrs by celltiter-blue viability assay; assay type: functional; conditions: SW-620, 72 h; outline: as §1
HCT-15 [10] = test: Growth inhibition of human HCT15 cells after 72 hrs by celltiter-blue viability assay; assay type: functional; conditions: HCT-15, 72 h; outline: as §1
[11] = Growth inhibition of human MES-SA cells after 72 hrs by celltiter-blue viability assay; assay type: functional; outline: as §1
[12] = Growth inhibition of human MES-SA/MX2 cells after 72 hrs by celltiter-blue viability assay; assay type: functional; conditions: MX2, 72 h; outline: as §1
HCT-15 [13] = test: Induction of DNA damage in human HCT15 cells assessed as H2AX phosphorylation after 1 hr by Western blot analysis; assay type: functional, cell-based
Outline: (§2)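 In-cell Western for pSer139 H2AX after 1 h dosing. Cells at 10 000/well plated 24 h ahead, 0.1% DMSO final. Fixed in 4% paraformaldehyde, permeabilized, stained with anti-phospho-H2AX plus IR800CW secondary and DRAQ5. 800/700 nm ratio, duplicate or triplicate wells, normalized to 0.1% DMSO (0%) and 10 μM etoposide (100%).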

SW-620 [14] = test: Induction of DNA damage in human SW620 cells assessed as H2AX phosphorylation after 1 hr by Western blot analysis; assay type: functional, cell-based; outline: as §2
HeLa [15] = test: Induction of DNA damage in human HeLa cells assessed as H2AX phosphorylation after 1 hr by Western blot analysis; assay type: functional, cell-based; outline: as §2
HCT-15 [16] = test: Growth inhibition of human HCT15 cells at 0.5 to 2 uM after 72 hrs by celltiter-blue viability assay in presence of CYP inhibitor ketoconazole; assay type: functional, cell-based
Outline: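 HCT-15 cells exposed to 0.5, 1 or 2 μM test agent across a ketoconazole dose range, 0.1% DMSO final. Cell-Titer Blue read at 0 and 72 h. Growth normalized to DMSO controls at 0 h and 72 h.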

HCT-15 [17] = test: Induction of DNA damage in human HCT15 cells assessed as H2AX phosphorylation after 4 hrs by Western blot analysis presence of CYP inhibitor ketoconazole; assay type: functional, cell-based
Outline: (§3)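 Cells pretreated 1 h with 10 μM ketoconazole, then dosed 4 h. pSer139 H2AX measured by in-cell Western as 800/700 nm ratio (DRAQ5 normalization), scaled to 0.1% DMSO (0%) and 10 μM etoposide (100%). In SW620 cells, test agent at 10 μM with 20 μM camptothecin as comparator.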

Liver = test: Induction of DNA damage in human liver microsomes assessed as conversion of supercoiled plasmid DNA to nicked DNA by at 100 nM by agarose gel electrophoresis in presence of NADPH generating system; assay type: functional; conditions: Microsome
Outline: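 Supercoiled pLenti6 plasmid (120 μg/mL) incubated 4 h at 37 °C with compound (100 nM–1 μM, 1% DMSO) plus or minus human liver microsomes (0.25 mg/mL) and NADPH regenerating system (1.5 mM NADP, 12.5 mM G6P, 0.25 U/mL G6PDH, 100 mM phosphate pH 7.5, 5 mM MgCl2). Phenol/chloroform stop, DNA purified, 0.8% agarose gel for nicked versus supercoiled forms.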

SW-620 [18] = test: Induction of DNA damage in human SW620 cells assessed as H2AX phosphorylation at 10 uM in presence of CYP inhibitor ketoconazole; assay type: functional, cell-based; outline: as §3
HCT-15 [19] = test: Ratio of austocystin D GI50 to verapamil GI50 for MDR1 expressing human HCT15 cells; assay type: functional
MCF7 [20] = test: Selectivity ratio of GI50 for human MCF7 cells over GI50 for human MES-SA cells; assay type: functional
MCF7 [21] = test: Selectivity ratio of GI50 for human MCF7 cells over GI50 for human MCF10A cells
MCF7 [22] = test: Growth inhibition of human MCF7 cells at up to 10 uM after 72 hrs by celltiter-blue viability assay; assay type: functional, cell-based
MCF7 [23] = test: Induction of DNA damage in human MCF7 cells assessed as H2AX phosphorylation up to 10 uM after 4 hrs by Western blot analysis; assay type: functional, cell-based
Outline: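 In-cell Western: MCF7 at 10 000 cells/well, dosed 24 h later with 3-fold serial dilutions (final DMSO 0.1%); 4 h at 37 °C, paraformaldehyde fixation, anti-phospho-H2AX Ser139 with IR800 secondary, DRAQ5 for normalization (800/700 nm ratio); duplicate or triplicate wells, scaled to 0.1% DMSO (0%) and 10 μM etoposide (100%); nonlinear curve fit.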

Sequence of ATP-dependent translocase ABCB1 (P08183 whole entry): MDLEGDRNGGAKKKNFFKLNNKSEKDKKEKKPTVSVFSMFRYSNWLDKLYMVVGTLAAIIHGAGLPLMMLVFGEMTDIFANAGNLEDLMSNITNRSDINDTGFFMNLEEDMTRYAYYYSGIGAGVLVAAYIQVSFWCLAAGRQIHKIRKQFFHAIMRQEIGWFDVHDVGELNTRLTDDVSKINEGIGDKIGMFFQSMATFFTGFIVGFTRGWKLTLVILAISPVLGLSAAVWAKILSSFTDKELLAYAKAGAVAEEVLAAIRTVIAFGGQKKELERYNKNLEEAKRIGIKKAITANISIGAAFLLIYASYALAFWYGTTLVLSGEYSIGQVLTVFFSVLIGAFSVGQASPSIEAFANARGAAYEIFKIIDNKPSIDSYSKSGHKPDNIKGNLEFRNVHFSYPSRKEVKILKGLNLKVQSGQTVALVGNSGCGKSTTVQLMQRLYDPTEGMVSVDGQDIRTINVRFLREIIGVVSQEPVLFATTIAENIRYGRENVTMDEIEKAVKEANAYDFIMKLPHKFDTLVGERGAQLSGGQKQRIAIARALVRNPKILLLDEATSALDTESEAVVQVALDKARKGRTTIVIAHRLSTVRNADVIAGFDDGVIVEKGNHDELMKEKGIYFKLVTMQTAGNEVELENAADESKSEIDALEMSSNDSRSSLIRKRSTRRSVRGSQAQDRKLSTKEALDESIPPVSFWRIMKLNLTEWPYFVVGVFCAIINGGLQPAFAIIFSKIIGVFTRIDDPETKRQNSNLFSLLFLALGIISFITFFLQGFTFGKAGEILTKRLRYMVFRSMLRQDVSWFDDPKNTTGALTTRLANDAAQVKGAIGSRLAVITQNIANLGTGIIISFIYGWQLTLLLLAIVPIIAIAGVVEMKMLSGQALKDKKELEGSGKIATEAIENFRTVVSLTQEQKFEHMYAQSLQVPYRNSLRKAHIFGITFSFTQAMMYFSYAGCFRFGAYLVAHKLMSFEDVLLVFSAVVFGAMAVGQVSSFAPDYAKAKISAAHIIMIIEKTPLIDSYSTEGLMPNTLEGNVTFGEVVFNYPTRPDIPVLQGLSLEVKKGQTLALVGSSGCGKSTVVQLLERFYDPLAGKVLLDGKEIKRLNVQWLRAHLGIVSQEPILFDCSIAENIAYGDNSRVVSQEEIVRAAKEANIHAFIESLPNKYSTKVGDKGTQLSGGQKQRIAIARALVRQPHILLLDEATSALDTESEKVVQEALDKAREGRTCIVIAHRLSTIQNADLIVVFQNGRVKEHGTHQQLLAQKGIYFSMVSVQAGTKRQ

COc1cc([C@@H]2c3cc4c(cc3[C@@H](O[C@@H]3O[C@@H]5CO[C@@H](C)O[C@H]5[C@H](O)[C@H]3O)[C@H]3COC(=O)[C@H]23)OCO4)cc(OC)c1O [ETOPOSIDE]
GI50 (MCF7 [1]; MCF7, 72 h): > 5 µM
GI50 at 72 h [2]: > 5 µM
fold change (FC) (MCF-10A): 50

COc1ccc(CCN(C)CCCC(C#N)(c2ccc(OC)c(OC)c2)C(C)C)cc1OC (stereo not drawn)
Activity (HCT-15 [3]): Active

COc1cccc2c1C(=O)c1c(O)c3c(c(O)c1C2=O)C[C@@](O)(C(=O)CO)C[C@@H]3O[C@H]1C[C@H](N)[C@H](O)[C@H](C)O1 [DOXORUBICIN]
GI50 (MCF7 [1]; MCF7, 72 h): > 5 µM
GI50 at 72 h [2]: > 5 µM
Activity (HCT-15 [4]): Dose-dependent effect
fold change (FC) (MCF-10A): 50

CC[C@@]1(O)C(=O)OCc2c1cc1n(c2=O)Cc2cc3ccccc3nc2-1
Activity (HCT-15 [4]): Dose-dependent effect

COc1cc2c(c3oc(=O)c4c(c13)CCC4=O)[C@@H]1C=CO[C@@H]1O2 [AFLATOXIN]
GI50 (MCF7 [1]): > 5 µM
GI50 at 72 h [2]: > 5 µM

CC(C)(O)CCc1ccc(O)c2c(=O)c3c(O)c4c(cc3oc12)O[C@H]1OC=C[C@@]41O [AUSTOCYSTIN D]
GI50 (MCF7 [1]; MCF7, 72 h): < 0.001 µM
GI50 [5]: 4.95 µM
GI50 (SR): 0.016 µM
GI50 (HeLa [6]): > 5 µM
GI50 (A549): > 5 µM
GI50 at 72 h [2]: 3.51 µM
GI50 at 72 h [7]: 4.25 µM
inhibition (INH) [8]: Active
GI50 (MDA-MB-231): 0.549 µM
GI50 (PC-3): 0.003 µM
GI50 (SW-620 [9]): 0.027 µM
GI50 (HCT-15 [10]): 0.042 µM
GI50 [11]: > 10 µM
GI50 [12]: 3.36 µM
Activity (HCT-15 [3]): Active
Activity (HCT-15 [13]): Active
Activity (SW-620 [14]): Active
Activity (HeLa [15]): Active
growth inhibition (GI) (HCT-15 [16]): inactive
Activity (HCT-15 [17]): inactive
Activity (Liver): Active
Activity (SW-620 [18]): inactive
RatioGI50 (HCT-15 [19]): >1000
RatioGI50 (MCF7 [20]): >10000
RatioGI50 (MCF7 [21]): >1000

CC(C)(O)CCc1ccc(O)c2c(=O)c3c(O)c4c(cc3oc12)O[C@H]1OCC[C@@]41O
growth inhibition (GI) (MCF7 [22]): inactive
Activity (MCF7 [23]): inactive
